Measured values pooled from the literature.
Compare with care: the assays were run in different laboratories.
Organism: Staphylococcus aureus
Read-out: microbial killing

| SMILES | method | strain | time | setting | MBC |
| --- | --- | --- | --- | --- | --- |
| COc1c(C)c(OS(=O)(=O)c2ccc3ccccc3c2)c(C)c(O)c1C(=O)/C=C/c1ccccc1 | broth dilution | ATCC25923 | – | – | > 5000 µg/mL |
| O=C(O)CN1C(=O)/C(=C/c2c3ccccc3c(-c3ccc(N(c4ccccc4)c4ccccc4)cc3)c3ccccc23)SC1=S | broth dilution | ATCC43300 | – | – | > 1000 µg/mL |
| CCCCCCCCCCCCCC#CC(=O)O | – | – | – | – | 7.8 µg/mL |
| CCCC(=O)Oc1c(C)c(O)c(C(=O)/C=C/c2ccccc2)c(OC)c1C | broth dilution | ATCC25923 | – | – | > 5000 µg/mL |
| O=C(O)CN1C(=O)/C(=C/c2c3ccccc3c(-c3ccc(N(c4ccccc4)c4ccccc4)cc3)c3ccccc23)NC1=S | broth dilution | ATCC6538 | – | – | > 1000 µg/mL |
| O=c1[nH]cc(F)c(=O)[nH]1 | broth dilution | – | 48 h | – | 1 µg/mL |
| N#CC(=Cc1ccccc1O)C1=NC(=O)C(=Cc2cn(-c3ccccc3)nc2-c2ccccc2)S1 | broth dilution | – | – | – | 0.5 µg/mL |
| COc1c(C)c(OC)c(C(=O)/C=C/c2ccccc2)c(OC)c1C | broth dilution | ATCC25923 | – | – | > 5000 µg/mL |
| CC1CCN(CCCN2/C(=C/c3cc[n+](C)c4ccccc34)Sc3ccccc32)CC1.[I-] | – | ATCC29213 | – | – | 16 µg/mL |
| CC(=O)NC[C@H]1CN(c2ccc(N3CCOCC3)c(F)c2)C(=O)O1 | broth dilution | MRSA NRS119 | – | drug-resistant strain | 64 µM |
| COc1c(C)c(OC(C)=O)c(C)c(O)c1C(=O)/C=C/c1ccccc1 | broth dilution | ATCC25923 | – | – | > 5000 µg/mL |
| O=C1NC(=S)N/C1=C\c1ccc(-c2ccc(N(c3ccccc3)c3ccccc3)cc2)cc1 | broth dilution | ATCC6538 | – | – | > 1000 µg/mL |
| CN[C@H](CC(C)C)C(=O)N[C@H]1C(=O)N[C@@H](CC(N)=O)C(=O)N[C@H]2C(=O)N[C@H]3C(=O)N[C@H](C(=O)N[C@H](C(=O)O)c4cc(O)cc(O)c4-c4cc3ccc4O)[C@H](O)c3ccc(c(Cl)c3)Oc3cc2cc(c3O[C@@H]2O[C@H](CO)[C@@H](O)[C@H](O)[C@H]2O[C@H]2C[C@](C)(N)[C@H](O)[C@H](C)O2)Oc2ccc(cc2Cl)[C@H]1O | broth dilution | ATCC6538 | – | – | 1 µM |
| C=CCOc1c(C)c(O)c(C(=O)/C=C/c2ccccc2)c(OC)c1C | broth dilution | ATCC25923 | – | – | > 5000 µg/mL |
| O=C(O)CN1C(=O)/C(=C/c2ccc(-c3ccc(N(c4ccccc4)c4ccccc4)cc3)cc2)NC1=S | broth dilution | ATCC6538 | – | – | 3.9 µg/mL |
| COc1c(C)c(OC(=O)c2ccccc2)c(C)c(O)c1C(=O)/C=C/c1ccccc1 | broth dilution | ATCC25923 | – | – | > 5000 µg/mL |
| O=[N+]([O-])c1ccc(-c2nc3cccc(O)c3[nH]2)o1 | – | ATCC33591 | – | – | 2 µg/mL |
| COc1c(C)c(OC(C)=O)c(C)c(OC(C)=O)c1C(=O)/C=C/c1ccccc1 | broth dilution | ATCC25923 | – | – | > 5000 µg/mL |
| COc1cc(NC(C)CCCNC(=S)NCCCC(C)Nc2cc(OC)cc3cccnc23)c2ncccc2c1.Cl.Cl (stereo not drawn) | – | ATCC43300 MRSA | – | drug-resistant strain | 10 to 20 µg/mL |
| O=C(O)CN1C(=O)/C(=C/c2ccc(-c3ccc(N(c4ccccc4)c4ccccc4)cc3)c3ccccc23)NC1=S | broth dilution | ATCC43300 | – | – | > 1000 µg/mL |
| N#CC(=Cc1cn(-c2ccccc2)nc1-c1ccccc1)C1=NC(=O)CS1 | broth dilution | – | – | – | 0.25 µg/mL |
| O=C1NC(=S)N/C1=C\c1c2ccccc2c(-c2ccc(N(c3ccccc3)c3ccccc3)cc2)c2ccccc12 | broth dilution | ATCC6538 | – | – | > 1000 µg/mL |
| Cc1c(NC(=O)CC2=NC(=O)CS2)c(=O)n(-c2ccccc2)n1C | broth dilution | – | – | – | 1 µg/mL |
| COc1c(C)c(OC(=O)c2ccc(C)cc2)c(C)c(O)c1C(=O)/C=C/c1ccccc1 | broth dilution | ATCC25923 | – | – | > 5000 µg/mL |
